Laboratory results taken from ChEMBL document CHEMBL2086252, “Syntheses and evaluation of anticonvulsant activity of novel branched alkyl carbamates” (J Med Chem, 2012).
Active and inactive are the calls of the source.

Key:
Mus musculus [1] = test: Anticonvulsant activity in albino CF1 mouse assessed as protection against subcutaneous metrazol-induced seizures at 30 mg/kg, ip after 0.5 hrs; assay type: functional, organism-based; set-up: dose 30 mg/kg
In short: (§1)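 Mice dosed ip at 30, 100 or 300 mg/kg, then tested 0.5 h and 4 h after administration in the MES or scMet test. Protection was recorded as animals protected over animals tested. Neurotoxicity was recorded as motor impairment or sedation, as animals affected over animals tested.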

Mus musculus [2] = test: Anticonvulsant activity in albino CF1 mouse assessed as protection against subcutaneous metrazol-induced seizures at 100 mg/kg, ip after 0.5 hrs; assay type: functional, organism-based; set-up: dose 100 mg/kg; in short: as §1
Mus musculus [3] = test: Anticonvulsant activity in albino CF1 mouse assessed as protection against subcutaneous metrazol-induced seizures at 300 mg/kg, ip after 0.5 hrs; assay type: functional, organism-based; set-up: dose 300 mg/kg; in short: as §1
Mus musculus [4] = test: Anticonvulsant activity in albino CF1 mouse assessed as protection against subcutaneous metrazol-induced seizures at 30 mg/kg, ip after 4 hrs; assay type: functional, organism-based; set-up: dose 30 mg/kg; in short: as §1
Mus musculus [5] = test: Anticonvulsant activity in albino CF1 mouse assessed as protection against subcutaneous metrazol-induced seizures at 100 mg/kg, ip after 4 hrs; assay type: functional, organism-based; set-up: dose 100 mg/kg; in short: as §1
Mus musculus [6] = test: Anticonvulsant activity in albino CF1 mouse assessed as protection against subcutaneous metrazol-induced seizures at 300 mg/kg, ip after 4 hrs; assay type: functional, organism-based; set-up: dose 300 mg/kg; in short: as §1
Mus musculus [7] = test: Anticonvulsant activity in albino CF1 mouse assessed as protection against maximal electroshock-induced seizures at 30 mg/kg, ip after 0.5 hrs; assay type: functional, organism-based; set-up: dose 30 mg/kg; in short: as §1
Mus musculus [8] = test: Anticonvulsant activity in albino CF1 mouse assessed as protection against maximal electroshock-induced seizures at 300 mg/kg, ip after 0.5 hrs; assay type: functional, organism-based; set-up: dose 300 mg/kg; in short: as §1
Mus musculus [9] = test: Anticonvulsant activity in albino CF1 mouse assessed as protection against maximal electroshock-induced seizures at 30 mg/kg, ip after 4 hrs; assay type: functional, organism-based; set-up: dose 30 mg/kg; in short: as §1
Mus musculus [10] = test: Anticonvulsant activity in albino CF1 mouse assessed as protection against maximal electroshock-induced seizures at 100 mg/kg, ip after 4 hrs; assay type: functional, organism-based; set-up: dose 100 mg/kg; in short: as §1
Mus musculus [11] = test: Anticonvulsant activity in albino CF1 mouse assessed as protection against maximal electroshock-induced seizures at 300 mg/kg, ip after 4 hrs; assay type: functional, organism-based; set-up: dose 300 mg/kg; in short: as §1
Mus musculus [12] = test: Neurotoxicity in albino CF1 mouse assessed as minimal motor impairment at 30 mg/kg, ip after 0.5 hrs by rotarod test; assay type: toxicity, organism-based; set-up: dose 30 mg/kg, route intraperitoneal; conditions: in vivo; in short: as §1
Mus musculus [13] = test: Neurotoxicity in albino CF1 mouse assessed as minimal motor impairment at 300 mg/kg, ip after 0.5 hrs by rotarod test; assay type: toxicity, organism-based; set-up: dose 300 mg/kg, route intraperitoneal; conditions: in vivo; in short: as §1
Mus musculus [14] = test: Neurotoxicity in albino CF1 mouse assessed as minimal motor impairment at 30 mg/kg, ip after 4 hrs by rotarod test; assay type: toxicity, organism-based; set-up: dose 30 mg/kg, route intraperitoneal; conditions: in vivo; in short: as §1
Mus musculus [15] = test: Neurotoxicity in albino CF1 mouse assessed as minimal motor impairment at 100 mg/kg, ip after 4 hrs by rotarod test; assay type: toxicity, organism-based; set-up: dose 100 mg/kg, route intraperitoneal; conditions: in vivo; in short: as §1
Mus musculus [16] = test: Neurotoxicity in albino CF1 mouse assessed as minimal motor impairment at 300 mg/kg, ip after 4 hrs by rotarod test; assay type: toxicity, organism-based; set-up: dose 300 mg/kg, route intraperitoneal; conditions: in vivo; in short: as §1
Rattus norvegicus [17] = test: Anticonvulsant activity in Sprague-Dawley albino rat assessed as protection against maximal electroshock-induced seizures at 30 mg/kg, po after 15 mins; assay type: functional, organism-based; set-up: dose 30 mg/kg
In short: (§2)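 Rats dosed orally. Anti-MES protection was scored as animals protected over animals tested at each time after dosing. Neurotoxicity was scored as motor impairment or sedation, as animals affected over animals tested.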

Rattus norvegicus [18] = test: Anticonvulsant activity in Sprague-Dawley albino rat assessed as protection against maximal electroshock-induced seizures at 30 mg/kg, po after 30 mins; assay type: functional, organism-based; set-up: dose 30 mg/kg; in short: as §2
Rattus norvegicus [19] = test: Anticonvulsant activity in Sprague-Dawley albino rat assessed as protection against maximal electroshock-induced seizures at 30 mg/kg, po after 1 hr; assay type: functional, organism-based; set-up: dose 30 mg/kg; in short: as §2
Rattus norvegicus [20] = test: Anticonvulsant activity in Sprague-Dawley albino rat assessed as protection against maximal electroshock-induced seizures at 30 mg/kg, po after 2 hrs; assay type: functional, organism-based; set-up: dose 30 mg/kg; in short: as §2
Rattus norvegicus [21] = test: Anticonvulsant activity in Sprague-Dawley albino rat assessed as protection against maximal electroshock-induced seizures at 30 mg/kg, po after 4 hrs; assay type: functional, organism-based; set-up: dose 30 mg/kg; in short: as §2
Rattus norvegicus [22] = test: Neurotoxicity in Sprague-Dawley albino rat assessed as minimal motor impairment at 30 mg/kg, po by rotarod test; assay type: toxicity, organism-based; set-up: dose 30 mg/kg, route oral; conditions: in vivo; in short: as §2
Rattus norvegicus [23] = test: Anticonvulsant activity in Sprague-Dawley albino rat assessed as protection against pilocarpine-induced status epilepticus at 65 mg/kg, ip; assay type: functional, organism-based; set-up: dose 65 mg/kg
In short: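 Pilocarpine status epilepticus model in rats. Number and severity of convulsive seizures were observed behaviourally.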

Rattus norvegicus [24] = test: Neurotoxicity in pilocarpine-induced status epilepticus Sprague-Dawley albino rat model assessed as minimal motor impairment at 100 mg/kg, ip after 0.25 hr by rotarod test; assay type: toxicity, organism-based; set-up: dose 100 mg/kg, route intraperitoneal; conditions: in vivo
Rattus norvegicus [25] = test: Neurotoxicity in pilocarpine-induced status epilepticus Sprague-Dawley albino rat model assessed as minimal motor impairment at 300 mg/kg, ip after 0.25 hr by rotarod test; assay type: toxicity, organism-based; set-up: dose 300 mg/kg, route intraperitoneal; conditions: in vivo
In short: (§3)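 Rat pilocarpine status epilepticus model: test carbamate given at 0 or 30 min after the first observed Racine stage 3 motor seizure, which marks SE onset. Neurotoxicity was scored within the same model.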

Rattus norvegicus [26] = test: Neurotoxicity in pilocarpine-induced status epilepticus Sprague-Dawley albino rat model assessed as minimal motor impairment at 30 mg/kg, ip after 0.25 hr by rotarod test; assay type: toxicity, organism-based; set-up: dose 30 mg/kg, route intraperitoneal; conditions: in vivo; in short: as §3
Rattus norvegicus [27] = test: Neurotoxicity in pilocarpine-induced status epilepticus Sprague-Dawley albino rat model assessed as minimal motor impairment at 100 mg/kg, ip after 0.5 hrs by rotarod test; assay type: toxicity, organism-based; set-up: dose 100 mg/kg, route intraperitoneal; conditions: in vivo
Rattus norvegicus [28] = test: Neurotoxicity in pilocarpine-induced status epilepticus Sprague-Dawley albino rat model assessed as minimal motor impairment at 300 mg/kg, ip after 0.5 hrs by rotarod test; assay type: toxicity, organism-based; set-up: dose 300 mg/kg, route intraperitoneal; conditions: in vivo; in short: as §3
Rattus norvegicus [29] = test: Neurotoxicity in pilocarpine-induced status epilepticus Sprague-Dawley albino rat model assessed as minimal motor impairment at 30 mg/kg, ip after 0.5 hrs by rotarod test; assay type: toxicity, organism-based; set-up: dose 30 mg/kg, route intraperitoneal; conditions: in vivo; in short: as §3
Rattus norvegicus [30] = test: Neurotoxicity in pilocarpine-induced status epilepticus Sprague-Dawley albino rat model assessed as minimal motor impairment at 100 mg/kg, ip after 1 hr by rotarod test; assay type: toxicity, organism-based; set-up: dose 100 mg/kg, route intraperitoneal; conditions: in vivo
Rattus norvegicus [31] = test: Neurotoxicity in pilocarpine-induced status epilepticus Sprague-Dawley albino rat model assessed as minimal motor impairment at 30 mg/kg, ip after 1 hr by rotarod test; assay type: toxicity, organism-based; set-up: dose 30 mg/kg, route intraperitoneal; conditions: in vivo; in short: as §3
Rattus norvegicus [32] = test: Neurotoxicity in pilocarpine-induced status epilepticus Sprague-Dawley albino rat model assessed as minimal motor impairment at 100 mg/kg, ip after 2 hrs by rotarod test; assay type: toxicity, organism-based; set-up: dose 100 mg/kg, route intraperitoneal; conditions: in vivo
Rattus norvegicus [33] = test: Neurotoxicity in pilocarpine-induced status epilepticus Sprague-Dawley albino rat model assessed as minimal motor impairment at 300 mg/kg, ip after 2 hrs by rotarod test; assay type: toxicity, organism-based; set-up: dose 300 mg/kg, route intraperitoneal; conditions: in vivo; in short: as §3
Rattus norvegicus [34] = test: Neurotoxicity in pilocarpine-induced status epilepticus Sprague-Dawley albino rat model assessed as minimal motor impairment at 30 mg/kg, ip after 2 hrs by rotarod test; assay type: toxicity, organism-based; set-up: dose 30 mg/kg, route intraperitoneal; conditions: in vivo; in short: as §3
Rattus norvegicus [35] = test: Neurotoxicity in pilocarpine-induced status epilepticus Sprague-Dawley albino rat model assessed as minimal motor impairment at 100 mg/kg, ip after 4 hrs by rotarod test; assay type: toxicity, organism-based; set-up: dose 100 mg/kg, route intraperitoneal; conditions: in vivo
Rattus norvegicus [36] = test: Neurotoxicity in pilocarpine-induced status epilepticus Sprague-Dawley albino rat model assessed as minimal motor impairment at 300 mg/kg, ip after 4 hrs by rotarod test; assay type: toxicity, organism-based; set-up: dose 300 mg/kg, route intraperitoneal; conditions: in vivo; in short: as §3
Rattus norvegicus [37] = test: Neurotoxicity in pilocarpine-induced status epilepticus Sprague-Dawley albino rat model assessed as minimal motor impairment at 30 mg/kg, ip after 4 hrs by rotarod test; assay type: toxicity, organism-based; set-up: dose 30 mg/kg, route intraperitoneal; conditions: in vivo; in short: as §3
[38] = Neurotoxicity in po dosed Sprague-Dawley albino rat assessed as minimal motor impairment by rotarod test; assay type: toxicity, organism-based; conditions: in vivo
In short: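 Rats dosed orally; 4 rats per time point after dosing. Neurotoxicity was scored as motor impairment or sedation and reported as number of animals affected over number tested.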

Rattus norvegicus [39] = test: Anticonvulsant activity in po dosed Sprague-Dawley albino rat assessed as protection against maximal electroshock-induced seizures; assay type: functional
In short: (§4)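 Quantitative testing: rats dosed orally or ip in MES and scMet tests, and mice dosed ip, including the 6 Hz (32 mA) psychomotor seizure test. ED50 and TD50 were reported in mg/kg with ranges in parentheses. Protective index was calculated as TD50/ED50.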

Rattus norvegicus [40] = test: Protective index, ratio of TD50 for po dosed Sprague-Dawley albino rat by rotarod test to ED50 for po dosed Sprague-Dawley albino rat by maximal electroshock seizures test; assay type: functional
In short: (§5)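 Protective index calculated as TD50/ED50, with TD50 and ED50 taken from the same species and dosing route.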

Rattus norvegicus [41] = test: Anticonvulsant activity in po dosed Sprague-Dawley albino rat assessed as protection against subcutaneous metrazol-induced seizures; assay type: functional; in short: as §4
Rattus norvegicus [42] = test: Protective index, ratio of TD50 for po dosed Sprague-Dawley albino rat by rotarod test to ED50 for po dosed Sprague-Dawley albino rat by subcutaneous metrazol seizures test; assay type: functional; in short: as §5

CCC(C)CCOC(N)=O (racemic)
Toxic: Activity (Mus musculus [13]) | Activity (Rattus norvegicus [24]) | Activity (Rattus norvegicus [25]) | Activity (Rattus norvegicus [27]) | Activity (Rattus norvegicus [28])
inactive: Activity (Mus musculus [1]) | Activity (Mus musculus [2]) | Activity (Mus musculus [3]) | Activity (Mus musculus [4]) | Activity (Mus musculus [5]) | Activity (Mus musculus [6]) | Activity (Mus musculus [7]) | Activity (Mus musculus [9]) | Activity (Mus musculus [10]) | Activity (Mus musculus [11]) | Activity (Rattus norvegicus [17]) | Activity (Rattus norvegicus [18]) | Activity (Rattus norvegicus [19]) | Activity (Rattus norvegicus [20]) | Activity (Rattus norvegicus [21])
Non-toxic: Activity (Mus musculus [12]) | Activity (Mus musculus [14]) | Activity (Mus musculus [15]) | Activity (Mus musculus [16]) | Activity (Rattus norvegicus [22]) | Activity (Rattus norvegicus [26]) | Activity (Rattus norvegicus [29]) | Activity (Rattus norvegicus [30]) | Activity (Rattus norvegicus [31]) | Activity (Rattus norvegicus [32]) | Activity (Rattus norvegicus [33]) | Activity (Rattus norvegicus [34]) | Activity (Rattus norvegicus [35]) | Activity (Rattus norvegicus [36]) | Activity (Rattus norvegicus [37])
active: Activity (Mus musculus [8]) | Activity (Rattus norvegicus [23])

NC(=O)OC[C@@H](O)c1ccccc1Cl [CARISBAMATE]
8 mg/kg: ED50 (Rattus norvegicus [39])
18: Ratio TD50/ED50 (Rattus norvegicus [40])
137 mg/kg: TD50 [38]
58 mg/kg: ED50 (Rattus norvegicus [41])
2.4: Ratio TD50/ED50 (Rattus norvegicus [42])

NC(=O)OCC(COC(N)=O)c1ccccc1 [FELBAMATE]
20: Ratio TD50/ED50 (Rattus norvegicus [40])
> 250 mg/kg: ED50 (Rattus norvegicus [41])
>2: Ratio TD50/ED50 (Rattus norvegicus [42])
> 500 mg/kg: TD50 [38]
25 mg/kg: ED50 (Rattus norvegicus [39])

CCCC(CCC)C(=O)O [VALPROIC ACID]
646 mg/kg: ED50 (Rattus norvegicus [41])
